Data: ChEMBL document CHEMBL1130216, “Design, synthesis, and dopamine receptor modulating activity of diketopiperazine peptidomimetics of L-prolyl-L-leucylglycinamide” (J Med Chem, 1997)
Where a SMILES comes first, the peptide text is derived from it.

Tests used:
[1] = molecular target: D(2) dopamine receptor (Bos taurus) (UniProt P20288); assay: Percentage of receptor in the high affinity form for the compound to Dopamine receptor D2 in absence of Gpp(NH)p; type: functional
How it was run: (§1)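 Bovine striatal membranes (150-200 µg protein) were incubated with 0.2 nM [3H]spiroperidol and varying N-propylnorapomorphine, with or without 100 µM Gpp(NH)p and 100 nM peptidomimetic, plus 50 nM ketanserin, for 1 h at 22 °C, then GF/B filtered. Nonspecific binding was set with 1.0 µM (+)-butaclamol. A two-site fit gave high/low-affinity fractions; Ki values came via Cheng-Prusoff. Mean ± SEM of 3-4 experiments.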

[2] = molecular target: D(2) dopamine receptor (Bos taurus) (UniProt P20288); assay: Percentage of receptor in the low affinity form for the compound to Dopamine receptor D2 in presence of Gpp(NH)p; type: functional; how it was run: as §1
[3] = molecular target: D(2) dopamine receptor (Bos taurus) (UniProt P20288); assay: Percentage of receptor in the low affinity form for the compound to Dopamine receptor D2 in absence of Gpp(NH)p; type: functional; how it was run: as §1
[4] = molecular target: D(2) dopamine receptor (Bos taurus) (UniProt P20288); assay: Percentage of receptor in the high affinity form for the compound to Dopamine receptor D2 in presence of Gpp(NH)p; type: functional; how it was run: as §1
[5] = molecular target: D(2) dopamine receptor (Bos taurus) (UniProt P20288); assay: Percentage of receptor in the low affinity form for the compound to Dopamine receptor D2 in presence of Gpp(NH)p (pre treated with 1 uM)
[6] = molecular target: D(2) dopamine receptor (Bos taurus) (UniProt P20288); assay: Percentage of receptor in the low affinity form for the compound in absence of Gpp(NH)p (Pre treated with 1 uM) to Dopamine receptor D2
[7] = molecular target: D(2) dopamine receptor (Bos taurus) (UniProt P20288); assay: Percentage of receptor in the high affinity form for the compound to Dopamine receptor D2 in presence of Gpp(NH)p (pre treated with 1 uM); type: functional
[8] = molecular target: D(2) dopamine receptor (Bos taurus) (UniProt P20288); assay: Percentage of receptor in the high affinity form for the compound in absence of Gpp(NH)p (Pre treated with 1 uM) to Dopamine receptor D2

Chain of D(2) dopamine receptor (Bos taurus) (P20288 whole entry): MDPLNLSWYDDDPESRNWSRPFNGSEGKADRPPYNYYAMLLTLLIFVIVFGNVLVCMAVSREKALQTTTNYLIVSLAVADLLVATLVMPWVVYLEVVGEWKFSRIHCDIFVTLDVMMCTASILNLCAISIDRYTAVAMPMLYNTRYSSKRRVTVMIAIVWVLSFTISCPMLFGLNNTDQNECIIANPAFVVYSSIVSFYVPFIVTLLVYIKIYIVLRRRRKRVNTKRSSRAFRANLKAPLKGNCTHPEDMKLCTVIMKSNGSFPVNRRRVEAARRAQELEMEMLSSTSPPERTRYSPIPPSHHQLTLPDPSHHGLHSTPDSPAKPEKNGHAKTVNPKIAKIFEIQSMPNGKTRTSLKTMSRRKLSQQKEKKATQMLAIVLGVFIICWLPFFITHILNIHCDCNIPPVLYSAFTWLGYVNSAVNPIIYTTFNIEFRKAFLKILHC

| RH [1] [%] | RL [2] [%] | RL [3] [%] | RH [4] [%] | RL [5] [%] | RL [6] [%] | RH [7] [%] | RH [8] [%] | SMILES |
| --- | --- | --- | --- | --- | --- | --- | --- | --- |
| 46 | 78 | 55 | 22 | – | – | – | – | NC(=O)CN1CC[C@@H](N2CC(=O)N3CCC[C@H]3C2=O)C1=O |
| 56.2 | 81.2 | 43.8 | 18.8 | – | – | – | – | CC(C)C[C@@H](C(=O)NCC(N)=O)N1CC(=O)N2CCC[C@H]2C1=O |
| 49 | 82 | 51 | 19 | 72 | 41 | 32 | 61 | CC(C)C[C@H](NC(=O)[C@@H]1CCCN1)C(=O)NCC(N)=O (H-Pro-Leu-Gly-NH2) |
| 49 | 81.5 | 51 | 18.5 | – | – | – | – | NC(=O)[C@H]1CS[C@@H]2C[C@@H](N3CC(=O)N4CCC[C@H]4C3=O)C(=O)N12 |
